Test results: ChEMBL document CHEMBL5042485 (J Med Chem, 2022)
Activity calls are given as the source filed them. The calls are words filed in the database; no cut-off is given here.

Tests used:
[1] = Oral bioavailability in CD-1 mouse 5 mg/kg measured upto 24 hrs by LC-MS/MS analysis; format: ADME, organism-based; settings: in vivo
Procedure, shortened: (§1)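 Male CD1 mice, three per group, dosed by tail-vein injection (1 mg/kg) or oral gavage (5 mg/kg). Saphenous blood was drawn at 0.25–24 h and plasma analysed by LC–MS/MS.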

[2] = Unbound clearance in CD-1 mouse at 1 mg/kg, iv measured upto 24 hrs by LC-MS/MS analysis; format: ADME, organism-based; settings: in vivo; procedure, shortened: as §1
[3] = Apparent permeability across apical to basolateral side in MDCK cells; format: ADME, cell-based, Canis lupus familiaris; settings: dog
[4] = Metabolic stability in mouse liver microsomes assessed as intrinsic clearance; format: ADME, Microsome; settings: read-out: CLH
[5] = Lipophilicity, log D of compound; format: physicochemical; settings: octanol/water
[6] = target: Cyclin-dependent kinase 2/cyclin E1 (Homo sapiens, UniProt P24941); experiment: Inhibition of CDK2/cyclin E1 (unknown origin) using 5-FAM-labeled peptide as substrate in presence of ATP by mobility shift assay; format: protein-complex assay
Procedure, shortened: (§2)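 Conditions by kinase: CDK2/cyclin E1 0.5 nM with 100 μM ATP; CDK9/cyclin T1 8 nM with 30 μM ATP; CDK12/cyclin K 50 nM with 30 μM ATP.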

[7] = target: Cyclin-dependent kinase 7/ cyclin H (Homo sapiens, UniProt P50613); experiment: Binding affinity to full length CDK7 (1 to 346 residues) /N-terminal TEV cleavable 6His tagged full length cyclinH (1 to 323 residues) (unknown origin) expressed in baculovirus infected Sf9 cells by Surface plasmon resonance assay
Procedure, shortened: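 SPR on CDK7/cyclin H dimer, amine-coupled to a CM5 chip at 200–400 RU, with reference flow cells subtracted. Titration was 9-step 2-fold from 20 nM in HEPES pH 7.5, 150 mM NaCl, 0.05% P20, with 70 s contact and 300 s dissociation. Slow off-rate binders were rerun 4-step 3-fold from 10 nM with 1800 s dissociation.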

CDK9/cyclin T1 = CDK9/cyclin T1 (Homo sapiens, UniProt P50750); experiment: Inhibition of CDK9/cyclin T1 (unknown origin) using 5-FAM-labeled peptide as substrate in presence of ATP by mobility shift assay; format: protein-complex assay; procedure, shortened: as §2
CDK12/Cyclin K = CDK12/Cyclin K (Homo sapiens, UniProt Q9NYV4); experiment: Inhibition of CDK12/cyclin K (unknown origin) using 5-FAM-labeled peptide as substrate in presence of ATP by mobility shift assay; format: protein-complex assay; procedure, shortened: as §2
HCC70 [8] = experiment: Antiproliferative activity against human HCC70 cells incubated for 72 hrs by Celltiter-glo assay; format: functional, cell-based; settings: HCC70, 72 h
Procedure, shortened: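 HCC70 cells in log growth plated the day before, then incubated with compound for 72 h at ten concentrations from 4 to 0.000126 μM, duplicates per dose. Read-out was CellTiter-Glo 2.0 viability. Inhibition was calculated against the averaged DMSO signal on the same plate.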

HCC70 [9] = experiment: Antitumour activity against human HCC70 cells xenografted in BALB/c mouse assessed as tumour growth inhibition at 4 mg/kg, po bid for 21 days measured after 7 days post treatment by vernier caliper method; format: functional, organism-based; settings: time 28.0 day
Procedure, shortened: (§3)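 Female Balb/c nude mice, 6–8 weeks old, implanted subcutaneously with HCC70 cells. At 150–200 mm3 tumours, mice were randomized, 10 per arm. Dosing was by oral gavage for 21 days, then a 7-day observation period: 2 mg/kg QD, or 2.5 or 4 mg/kg BID. Tumour volume was measured by caliper and body weight recorded twice weekly. TGI was calculated from tumour volumes.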

HCC70 [10] = experiment: Antitumour activity against human HCC70 cells xenografted in po dosed BALB/c mouse assessed as tumour growth inhibition administered twice daily for 21 days measured after 7 days post treatment by vernier caliper method; format: functional, organism-based; settings: dose 2.5-4 mg/kg, time 28.0 day; procedure, shortened: as §3

CDK12/Cyclin K, sequence (O75909 whole entry): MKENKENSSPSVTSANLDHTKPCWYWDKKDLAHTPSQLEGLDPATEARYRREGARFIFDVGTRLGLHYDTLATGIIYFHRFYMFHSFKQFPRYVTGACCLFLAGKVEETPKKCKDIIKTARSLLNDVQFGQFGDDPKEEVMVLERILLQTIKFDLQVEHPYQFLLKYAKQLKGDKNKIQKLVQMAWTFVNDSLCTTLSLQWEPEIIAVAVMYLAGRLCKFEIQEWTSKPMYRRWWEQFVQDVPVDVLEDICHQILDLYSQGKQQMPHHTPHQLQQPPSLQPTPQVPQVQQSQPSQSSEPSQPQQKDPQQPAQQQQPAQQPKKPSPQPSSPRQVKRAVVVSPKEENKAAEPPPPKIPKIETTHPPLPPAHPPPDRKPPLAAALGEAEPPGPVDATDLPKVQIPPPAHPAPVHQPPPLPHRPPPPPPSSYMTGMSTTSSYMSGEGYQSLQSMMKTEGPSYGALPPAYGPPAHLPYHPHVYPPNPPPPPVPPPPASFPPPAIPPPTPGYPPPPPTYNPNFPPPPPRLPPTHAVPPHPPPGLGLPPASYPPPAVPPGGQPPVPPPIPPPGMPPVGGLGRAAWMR
CDK12/Cyclin K, sequence (Q9NYV4 whole entry): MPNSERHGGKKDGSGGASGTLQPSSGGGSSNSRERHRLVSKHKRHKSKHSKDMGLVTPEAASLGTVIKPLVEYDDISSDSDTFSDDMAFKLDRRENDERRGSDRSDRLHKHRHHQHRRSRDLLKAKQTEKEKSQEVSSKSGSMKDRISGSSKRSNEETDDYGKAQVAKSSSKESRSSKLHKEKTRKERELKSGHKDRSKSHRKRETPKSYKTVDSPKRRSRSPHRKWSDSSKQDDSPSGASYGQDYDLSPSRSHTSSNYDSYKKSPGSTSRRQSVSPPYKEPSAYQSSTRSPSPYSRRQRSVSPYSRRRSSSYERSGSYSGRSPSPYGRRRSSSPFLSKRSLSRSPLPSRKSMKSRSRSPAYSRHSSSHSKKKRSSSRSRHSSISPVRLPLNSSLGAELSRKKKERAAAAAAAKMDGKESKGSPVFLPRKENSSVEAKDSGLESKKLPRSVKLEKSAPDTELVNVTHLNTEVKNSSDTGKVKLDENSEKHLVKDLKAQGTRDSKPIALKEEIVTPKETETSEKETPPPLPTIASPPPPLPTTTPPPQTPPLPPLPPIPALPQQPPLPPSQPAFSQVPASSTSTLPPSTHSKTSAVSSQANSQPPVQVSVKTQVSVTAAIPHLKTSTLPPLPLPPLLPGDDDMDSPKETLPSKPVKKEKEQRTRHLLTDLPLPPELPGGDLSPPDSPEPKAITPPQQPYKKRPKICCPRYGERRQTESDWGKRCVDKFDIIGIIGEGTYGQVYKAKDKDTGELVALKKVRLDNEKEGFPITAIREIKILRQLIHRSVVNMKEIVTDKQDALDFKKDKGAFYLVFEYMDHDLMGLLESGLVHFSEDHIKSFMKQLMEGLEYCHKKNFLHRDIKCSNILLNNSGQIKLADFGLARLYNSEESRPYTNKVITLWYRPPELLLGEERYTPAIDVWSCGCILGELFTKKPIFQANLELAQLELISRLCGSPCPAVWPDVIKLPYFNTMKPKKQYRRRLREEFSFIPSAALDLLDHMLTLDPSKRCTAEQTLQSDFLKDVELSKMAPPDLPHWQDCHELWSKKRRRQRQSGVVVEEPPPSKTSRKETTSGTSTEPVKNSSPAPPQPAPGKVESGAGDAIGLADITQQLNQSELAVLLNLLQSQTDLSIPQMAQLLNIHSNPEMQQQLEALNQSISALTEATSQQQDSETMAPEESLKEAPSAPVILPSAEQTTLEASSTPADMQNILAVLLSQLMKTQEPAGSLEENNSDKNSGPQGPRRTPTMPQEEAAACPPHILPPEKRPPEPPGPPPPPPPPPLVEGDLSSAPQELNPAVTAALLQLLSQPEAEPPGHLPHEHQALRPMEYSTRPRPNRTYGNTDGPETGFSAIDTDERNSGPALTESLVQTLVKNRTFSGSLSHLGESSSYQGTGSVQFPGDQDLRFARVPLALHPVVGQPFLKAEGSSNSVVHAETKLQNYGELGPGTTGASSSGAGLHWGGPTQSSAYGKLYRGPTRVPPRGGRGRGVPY
CDK9/cyclin T1, sequence (O60563 whole entry): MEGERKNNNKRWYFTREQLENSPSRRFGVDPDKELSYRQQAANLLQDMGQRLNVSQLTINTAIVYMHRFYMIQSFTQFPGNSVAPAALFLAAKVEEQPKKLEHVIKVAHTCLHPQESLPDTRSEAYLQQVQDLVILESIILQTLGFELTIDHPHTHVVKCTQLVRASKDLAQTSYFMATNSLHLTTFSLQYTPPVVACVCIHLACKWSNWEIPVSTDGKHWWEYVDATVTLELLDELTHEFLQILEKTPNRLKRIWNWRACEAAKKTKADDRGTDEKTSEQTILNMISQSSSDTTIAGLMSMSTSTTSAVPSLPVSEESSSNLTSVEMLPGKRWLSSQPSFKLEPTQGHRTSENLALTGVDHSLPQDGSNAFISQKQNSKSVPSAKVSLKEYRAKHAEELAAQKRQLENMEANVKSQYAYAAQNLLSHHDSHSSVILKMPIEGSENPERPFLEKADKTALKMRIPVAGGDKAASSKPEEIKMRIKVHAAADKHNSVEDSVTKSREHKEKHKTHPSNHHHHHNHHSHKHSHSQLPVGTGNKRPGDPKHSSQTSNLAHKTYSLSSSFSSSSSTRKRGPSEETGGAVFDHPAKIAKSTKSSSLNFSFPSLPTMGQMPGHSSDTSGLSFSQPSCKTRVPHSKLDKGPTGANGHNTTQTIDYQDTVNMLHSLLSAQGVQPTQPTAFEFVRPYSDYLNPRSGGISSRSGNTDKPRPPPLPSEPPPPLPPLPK
CDK9/cyclin T1, sequence (P50750 whole entry): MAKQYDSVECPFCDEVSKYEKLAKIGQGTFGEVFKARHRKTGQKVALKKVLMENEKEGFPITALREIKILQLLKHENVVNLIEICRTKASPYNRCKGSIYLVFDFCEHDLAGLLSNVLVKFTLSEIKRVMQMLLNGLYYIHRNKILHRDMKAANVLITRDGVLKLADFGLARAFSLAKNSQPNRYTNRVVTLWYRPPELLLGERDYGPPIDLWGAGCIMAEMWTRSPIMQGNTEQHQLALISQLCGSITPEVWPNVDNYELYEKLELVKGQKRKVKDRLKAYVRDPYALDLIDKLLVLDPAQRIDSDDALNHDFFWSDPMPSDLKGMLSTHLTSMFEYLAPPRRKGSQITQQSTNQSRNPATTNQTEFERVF
Cyclin-dependent kinase 7/ cyclin H, sequence (P51946 whole entry, the tested form may be a part): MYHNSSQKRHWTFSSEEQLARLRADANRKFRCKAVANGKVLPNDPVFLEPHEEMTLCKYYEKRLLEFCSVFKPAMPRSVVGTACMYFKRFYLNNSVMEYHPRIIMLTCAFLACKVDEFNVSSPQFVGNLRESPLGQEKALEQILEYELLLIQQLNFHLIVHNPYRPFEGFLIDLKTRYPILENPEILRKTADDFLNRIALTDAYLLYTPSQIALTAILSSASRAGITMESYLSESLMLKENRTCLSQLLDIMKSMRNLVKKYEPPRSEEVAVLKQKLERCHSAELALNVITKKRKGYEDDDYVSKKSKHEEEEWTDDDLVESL
Cyclin-dependent kinase 7/ cyclin H, sequence (P50613 whole entry, the tested form may be a part): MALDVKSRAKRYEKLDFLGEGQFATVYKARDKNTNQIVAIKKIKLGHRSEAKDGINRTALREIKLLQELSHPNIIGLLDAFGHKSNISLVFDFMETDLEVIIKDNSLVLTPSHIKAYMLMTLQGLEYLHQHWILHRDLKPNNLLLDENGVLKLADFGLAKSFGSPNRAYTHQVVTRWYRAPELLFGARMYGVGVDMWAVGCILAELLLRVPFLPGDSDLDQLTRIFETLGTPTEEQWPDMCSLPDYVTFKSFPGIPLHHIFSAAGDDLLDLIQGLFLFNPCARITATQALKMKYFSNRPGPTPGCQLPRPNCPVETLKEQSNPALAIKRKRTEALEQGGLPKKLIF

| bioavailability [1] | CL free [2] | Papp A→B [3] | CLint scaled [4] | logD [5] | IC50 [6] | Kd [7] | IC50 (CDK9/cyclin T1) | IC50 (CDK12/Cyclin K) | Compound | EC50 (HCC70 [8]) | Activity (HCC70 [9]) | Activity (HCC70 [10]) |
| --- | --- | --- | --- | --- | --- | --- | --- | --- | --- | --- | --- | --- |
| 16% | 514 mL/min/kg | 1.63 ×10⁻⁶ cm/s | 150 mL/min/kg | 2.71 | 460 nM | 0.1 nM | 138 nM | 112 nM | Cc1noc(C)c1-c1ccc2c(-c3nc(N[C@H]4CCCNC4)ncc3C(F)(F)F)c[nH]c2c1 |  |  |  |
| 3% | 73 mL/min/kg | 1.02 ×10⁻⁶ cm/s | < 38 mL/min/kg | 0.78 | 414 nM | 0.08 nM | 286 nM | 102 nM | CP(C)(=O)c1cccc2c(-c3nc(N[C@H]4CCCNC4)ncc3C(F)(F)F)c[nH]c12 | 0.2 nM |  |  |
| 40% | 1477 mL/min/kg |  | 120 mL/min/kg | 3.07 | 52 nM | 0.21 nM | 41 nM | 36 nM | CC1(C)CNC[C@@H](Nc2ncc(C(F)(F)F)c(-c3c[nH]c4ccccc34)n2)C1 |  |  |  |
| 100% | 568 mL/min/kg | 11.1 ×10⁻⁶ cm/s | 127 mL/min/kg | 2.02 | 42 nM | 0.15 nM | 21 nM | 24 nM | FC(F)(F)c1cnc(N[C@H]2CCCNC2)nc1-c1c[nH]c2ccccc12 | 11 nM |  |  |
|  | 394 mL/min/kg | 1.12 ×10⁻⁶ cm/s | 89 mL/min/kg | 0.49 | 1640 nM | 0.15 nM | 907 nM | 215 nM | CCc1cnc(N[C@H]2CCCNC2)nc1-c1c[nH]c2c(S(C)(=O)=O)c(C#N)ccc12 | 287 nM |  |  |
| 36% | 712 mL/min/kg | 4.62 ×10⁻⁶ cm/s | < 38 mL/min/kg | 2.6 | 189 nM | 0.03 nM | 90 nM | 75 nM | Cc1noc(C)c1-c1ccc2c(-c3nc(N[C@H]4CCCNC4)ncc3C(F)(F)F)c[nH]c2n1.Cl | 9 nM | Active | Dose-Dependent Effect |
| 28% | 597 mL/min/kg | 3.32 ×10⁻⁶ cm/s | 164 mL/min/kg | 2.7 | 771 nM | 0.06 nM | 572 nM | 156 nM | CC1(C)CNC[C@@H](Nc2ncc(C(F)(F)F)c(-c3c[nH]c4c(P(C)(C)=O)c(C#N)ccc34)n2)C1 | 1 nM |  |  |
| 5% | 368 mL/min/kg | 1.86 ×10⁻⁶ cm/s | < 38 mL/min/kg | 1.05 | 284 nM | 0.08 nM | 60 nM | 33 nM | CS(=O)(=O)c1c(C#N)ccc2c(-c3nc(N[C@H]4CCCNC4)ncc3C(F)(F)F)c[nH]c12 | 15 nM |  |  |
| 2% | 473 mL/min/kg | 0.49 ×10⁻⁶ cm/s | 107 mL/min/kg | 1.29 | 923 nM | 0.4 nM | 430 nM | 135 nM | CCc1cnc(N[C@H]2CCCNC2)nc1-c1c[nH]c2ccccc12 | 230 nM |  |  |
|  | 729 mL/min/kg | 0.86 ×10⁻⁶ cm/s | < 38 mL/min/kg | 1.31 | 299 nM | 0.1 nM | 133 nM | 69 nM | CS(=O)(=O)c1ccc2c(-c3nc(N[C@H]4CCCNC4)ncc3C(F)(F)F)c[nH]c2c1 | 89 nM |  |  |
|  |  |  | 116 mL/min/kg | 2.48 | 128 nM | 0.34 nM | 71 nM | 95 nM | CC1(C)CC[C@H](Nc2ncc(C(F)(F)F)c(-c3c[nH]c4ccccc34)n2)CN1 |  |  |  |
| 43% | 656 mL/min/kg | 4.63 ×10⁻⁶ cm/s | 62 mL/min/kg | 2.28 | 347 nM | 0.09 nM | 86 nM | 60 nM | N#Cc1ccc2c(-c3nc(N[C@H]4CCCNC4)ncc3C(F)(F)F)c[nH]c2c1 | 36 nM |  |  |
| 49% | 309 mL/min/kg | 3.28 ×10⁻⁶ cm/s | < 38 mL/min/kg | 1.33 | 78 nM | 0.07 nM | 32 nM | 15 nM | CS(=O)(=O)c1cccc2c(-c3nc(N[C@H]4CCCNC4)ncc3C(F)(F)F)c[nH]c12 | 14 nM |  |  |
| 39% | 457 mL/min/kg | 5.26 ×10⁻⁶ cm/s | 109 mL/min/kg | 1.78 | 102 nM | 0.33 nM | 23 nM | 29 nM | Clc1cnc(N[C@H]2CCCNC2)nc1-c1c[nH]c2ccccc12 | 40 nM |  |  |
